Sampled rows, rich in hits. Any-hit rate of the full collection: about 1.8%.
p-CIP stab down = p/CIP-EGFP fusion destabilizers, primary screen, fluorescence, F442A cells. Q05BA5. 16 h. decrease of EGFP signal, % at 10 µM. 290,000 compounds, 0.01% hits. AID 1984, 2009;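 active = EGFP signal decrease of at least 30% at 10 µM or well 3 SD below plate mean, unless failing retest; inactive = the rest, including hits failing retest or dose response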
A3A deaminase = APOBEC3A ssDNA deaminase inhibitors, primary screen, selectivity assay for APOBEC3G inhibitor project, biochemical, FAM/TAMRA oligo cleavage fluorescence | DNA dC->dU-editing enzyme APOBEC-3A (Homo sapiens), P31941 | recombinant A3A, FAM/TAMRA ssDNA deamination fluorescence | inhibition, % at 20 µM | 330,000 compounds, 0.41% hits | AID 493011, 2011;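 active = at least 40% inhibition at 20 µM here, with at most 30% in a related deaminase screen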;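 note: plate controls were A3A with DMSO for no effect and wells lacking A3A enzyme for full effect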
APOBEC3G inh = APOBEC3G DNA deaminase inhibitors, primary screen, biochemical, fluorescence, single-stranded DNA substrate, uHTS | DNA dC->dU-editing enzyme APOBEC-3G (Homo sapiens), Q9HC16 | recombinant A3G, ssDNA deamination FAM/TAMRA fluorescence | inhibition, % at 20 µM | 330,000 compounds, 0.28% hits | AID 493012, 2011;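 active = inhibition of at least 40% at 20 µM, with no more than 30% in the related APOBEC3A deaminase screen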;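 note: plate controls were DMSO wells with A3G for no effect and wells lacking A3G enzyme for full effect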
Target sequence (Q9HC16 whole entry, looked up): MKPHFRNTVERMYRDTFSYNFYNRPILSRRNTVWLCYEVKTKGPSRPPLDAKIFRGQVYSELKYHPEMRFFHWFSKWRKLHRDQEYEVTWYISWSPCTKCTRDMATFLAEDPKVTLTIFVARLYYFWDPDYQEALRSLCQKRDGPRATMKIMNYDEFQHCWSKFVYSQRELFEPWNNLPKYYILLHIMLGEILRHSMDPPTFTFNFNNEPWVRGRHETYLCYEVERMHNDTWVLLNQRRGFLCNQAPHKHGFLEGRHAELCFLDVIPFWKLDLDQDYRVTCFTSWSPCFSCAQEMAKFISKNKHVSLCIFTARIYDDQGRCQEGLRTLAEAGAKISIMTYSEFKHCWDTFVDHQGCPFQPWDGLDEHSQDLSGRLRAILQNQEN
TbMetRS inhib = T. brucei MetRS inhibitors, primary screen, biochemical, luminescence; methionyl-tRNA synthetase (Trypanosoma brucei brucei); purified T. brucei MetRS, ATP depletion, Kinase-Glo luminescence; inhibition, % at 11.9 µM; 360,000 compounds, 0.4% hits;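 active = inhibition above a per-plate cutoff of the control wells' mean inhibition plus 3 SD, cut at about 5.5% in these data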;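 note: 0% = DMSO wells median and 100% = median of wells with control inhibitor compound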
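Test system – parasite MetRS enzyme · Reagent – substrates ATP, L-methionine and bulk Escherichia coli tRNA · Doses – 11.9 µM compound single dose, 0.9% DMSO · Times – 15 min enzyme-compound preincubation, 2 h reaction, 10 min detection, 25 °C · Signal – Kinase-Glo luminescence, ATP depletion format · Controls – DMSO-only wells as low control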
PHOSPHO1 block = PubChem AID 1565 | recombinant PHOSPHO1, absorbance phosphatase assay | inhibition, % at 13.3 µM | 290,000 compounds, 1.1% hits; in the data active = inhibition above about 60%
Target sequence (Q8TCT1 whole entry, looked up): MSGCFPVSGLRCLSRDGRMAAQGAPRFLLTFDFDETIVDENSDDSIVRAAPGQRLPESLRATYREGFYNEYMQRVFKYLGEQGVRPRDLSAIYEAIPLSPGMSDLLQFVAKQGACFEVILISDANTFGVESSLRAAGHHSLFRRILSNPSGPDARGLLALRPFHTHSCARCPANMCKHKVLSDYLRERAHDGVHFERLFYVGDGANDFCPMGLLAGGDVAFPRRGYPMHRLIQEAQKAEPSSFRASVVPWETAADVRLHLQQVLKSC
A3A conf = APOBEC3A deaminase inhibitors, retest, confirmation, selectivity assay for APOBEC3G inhibitor project, biochemical, single concentration, fluorescence readout; shares compounds with A3A deaminase; recombinant A3A, ssDNA deaminase UDG fluorescence assay; inhibition, % at 20 µM; 1,400 compounds, 63% hits; AID 493151, 2011;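 active = inhibition reaching a set limit, 80% of the first screen's cutoff, at 20 µM in any replicate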;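 note: plate controls were DMSO wells with A3A for no effect and wells lacking A3A enzyme for full effect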
UDG A3A counter = E. coli UDG inhibitors, confirmation, counter-screen for APOBEC3A inhibitor project, biochemical, single concentration, fluorescence, FAM/TAMRA oligo; shares compounds with A3A deaminase; UDG counterscreen, FAM/TAMRA uracil oligo fluorescence; inhibition, % at 20 µM; 1,000 tested, under 10 active; AID 504714, 2011; call rule not given here
Active calls of the source: *.

For CN1CCN(S(=O)(=O)c2cccc(C(=O)Nc3cc(Cl)ccc3N3CCOCC3)c2)CC1 the results were A3A deaminase 51.5*, APOBEC3G inh 7.7, TbMetRS inhib -0.2, A3A conf 31.3* and UDG A3A counter 2.6.
Screening CC1C/C(=C/c2ccco2)C(=O)/C(=C/c2ccco2)C1 (stereo not given) returned p-CIP stab down -4.1, A3A deaminase 91.2, APOBEC3G inh 82.8 and PHOSPHO1 block -0.2.
For COc1ccc2oc(C(=O)OCC(=O)Nc3cccc(S(=O)(=O)N4CCOCC4)c3)c(C)c2c1 the results were A3A deaminase 43.5*, APOBEC3G inh -1.7, TbMetRS inhib -0.5, A3A conf 14.8 and UDG A3A counter 2.0.
`O=C(Nc1ccc(-c2nc3ccccc3o2)c(O)c1)c1cc(-n2cnnc2)ccc1Cl` gave p-CIP stab down 9.0, A3A deaminase 0.5, APOBEC3G inh -3.2, TbMetRS inhib -0.2 and PHOSPHO1 block 5.0.
Screening CN1CCN(NC(=O)c2ccc(Cl)s2)CC1 returned p-CIP stab down -9.9, A3A deaminase -0.3, APOBEC3G inh -3.6, TbMetRS inhib -1.2 and PHOSPHO1 block 33.9.
Screening CC(C)C(=O)N1CCN(c2ccc([N+](=O)[O-])cc2Cl)CC1 returned p-CIP stab down -10.6, A3A deaminase 55.4*, APOBEC3G inh 15.3, TbMetRS inhib 3.5, PHOSPHO1 block 0.0, A3A conf 17.3* and UDG A3A counter -2.1.
COc1ccc(CC2(c3ccccc3)NC(=O)NC2=O)cc1 (stereo not given) was read as TbMetRS inhib -0.2.
N#Cc1ccc(OCc2noc(-c3ccsc3)n2)cc1 was read as p-CIP stab down -6.8, A3A deaminase -1.8, APOBEC3G inh -7.3, TbMetRS inhib 0.2 and PHOSPHO1 block 25.4.
Screening CC1CCN(S(=O)(=O)c2cc(C(=O)Nc3ccccn3)ccc2Br)CC1 returned A3A deaminase -4.9, APOBEC3G inh -8.7 and TbMetRS inhib -0.3.
Screening N#Cc1cccc(NC(=O)Cn2c3[n+](c4ccc(C(F)(F)F)cc42)CCCCC3)c1 returned p-CIP stab down -0.9, A3A deaminase 41.7*, APOBEC3G inh 28.3, TbMetRS inhib 0.9, PHOSPHO1 block -9.0, A3A conf 59.8* and UDG A3A counter -2.6.
Screening O=C(c1ccc(-c2ccccc2)cc1)N1CCN(c2ccccc2F)CC1 returned p-CIP stab down -4.6, A3A deaminase -1.7, APOBEC3G inh -1.0, TbMetRS inhib -0.9 and PHOSPHO1 block 13.9.
For CC(C)NCCOCCOc1ccc(Cl)cc1Br the results were p-CIP stab down 9.0, A3A deaminase -2.8, APOBEC3G inh -7.9, TbMetRS inhib 1.4 and PHOSPHO1 block -14.5.
`CC(=O)c1cccc(NC(=O)c2ccc(-c3c(C)noc3C)c3ccoc23)c1` gave TbMetRS inhib -0.2.
Cc1ccc(CC(=S)N2CCOCC2)cc1 was read as p-CIP stab down -5.8, A3A deaminase -3.0, APOBEC3G inh 13.7, TbMetRS inhib 0.0 and PHOSPHO1 block 36.3.
O=C(NNc1ccccc1)c1ccccc1 was read as TbMetRS inhib -0.2.
Cc1ccnc(NS(=O)(=O)c2ccc(NC(=O)Cc3cccs3)cc2)n1 was read as p-CIP stab down -6.3, A3A deaminase 54.2*, APOBEC3G inh 29.5, TbMetRS inhib 0.1, PHOSPHO1 block 3.5, A3A conf 61.4* and UDG A3A counter -4.3.
For O=C(Cn1nnc2ccccc21)OCC(=O)c1ccc(Cl)c(Cl)c1 the results were p-CIP stab down -11.6, A3A deaminase 40.5*, APOBEC3G inh 0.0, TbMetRS inhib 1.4, PHOSPHO1 block 8.2 and A3A conf 1.1.
COc1ccc(N2CCN(C(=O)COc3ccc4ccccc4c3)CC2)cc1 was read as p-CIP stab down -3.5, A3A deaminase 46.4*, APOBEC3G inh -2.4, TbMetRS inhib -0.4, PHOSPHO1 block 28.1, A3A conf 1.5 and UDG A3A counter -1.7.
For CC(=O)NC(c1ccccc1)c1nc(-c2csc3ccccc23)cs1 (stereo not given) the results were TbMetRS inhib -0.1.
`COc1ccc(Cl)cc1NC(=O)CN1C(=O)NC(Cc2c[nH]c3ccccc23)C1=O` (stereo not given) gave A3A deaminase -2.3, APOBEC3G inh -3.0 and TbMetRS inhib -0.5.
CCCCNS(=O)(=O)c1ccc2nc(SCC(=O)Nc3ccccc3)[nH]c2c1 was read as p-CIP stab down 4.4, A3A deaminase -1.8, APOBEC3G inh -9.7, TbMetRS inhib -0.5 and PHOSPHO1 block -9.2.
For O=C1CC(c2ccco2)CC(O)=C1C=Nc1cc(Cl)ccc1O (stereo not given) the results were p-CIP stab down -20.7, A3A deaminase 55.4*, APOBEC3G inh 29.2, TbMetRS inhib 0.0, PHOSPHO1 block -8.1 and A3A conf 54.3*.
Screening COc1ccc(NS(=O)(=O)c2ccc3c(c2)[C@H]2C=CC[C@H]2[C@@H](c2ccc(C(=O)O)cc2)N3)cc1 returned p-CIP stab down -3.5, A3A deaminase 48.7*, APOBEC3G inh 27.8, TbMetRS inhib 0.6, PHOSPHO1 block 14.2, A3A conf 29.3* and UDG A3A counter 1.1.
For COc1ccccc1NC(=O)Nc1ccc2c(c1)nc(C)n2C the results were p-CIP stab down -16.7, A3A deaminase -3.7, APOBEC3G inh -1.8, TbMetRS inhib -1.0 and PHOSPHO1 block 36.7.
`COc1ccc(Cc2c(-c3ccco3)nc3ccc(Cl)cn23)c(C)c1` gave TbMetRS inhib -1.2.
CCOC(=O)c1c(NC(=O)c2ccc(N3C(=O)[C@@H]4[C@H](C3=O)[C@H]3C=C[C@@H]4C3)cc2)sc2c1CC(C)CC2 (stereo not given in full) was read as p-CIP stab down 3.4, A3A deaminase 90.8*, APOBEC3G inh -5.2, TbMetRS inhib -0.8, PHOSPHO1 block -29.5, A3A conf 6.0 and UDG A3A counter 6.2.
Screening CCC(C)C(NC(N)=O)C(=O)Nc1ccc(C)c(Cl)c1 (stereo not given) returned p-CIP stab down 5.2, A3A deaminase 56.0*, APOBEC3G inh 6.5, TbMetRS inhib -0.2, PHOSPHO1 block -3.9 and A3A conf 1.9.

Bioassay records as filed in PubChem BioAssay.
